Consider eight molecules from ChEMBL document CHEMBL3351563, “Discovery of 2-[2-(5-nitrofuran-2-yl)vinyl]quinoline derivatives as a novel type of antimetastatic agents” (Bioorg Med Chem, 2015).

Active and inactive are the calls of the source. The calls are words filed in the database; no cut-off is given here.

One may read the IC50 as the midpoint of a concentration-inhibition curve. Higher therefore signals a need for much substance. As usually defined, the residual activity is the signal under treatment as a percentage of the control signal. Low readings indicate little activity left, high ones much activity left.

One assay concerns A549. Kind of assay: Antiproliferative activity against human A549 cells by XTT assay. Format: functional, cell-based. Put shortly:
(§1)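 Cells (5 × 10³/well) exposed to compound for 72 h in medium with 10% FBS, medium changed and cells incubated another day. Percent of control growth from mean absorbance (n = 3).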
On the technique in general: Tetrazolium dyes change colour on reduction, which living cells bring about.

In another assay the test system is MCF7. As to the kind of experiment: Antiproliferative activity against human MCF7 cells by XTT assay. Format: functional, cell-based. Put shortly: as §1
Assay [1] is described as follows: Antiproliferative activity against human H1299 cells by XTT assay. It is filed as functional, cell-based. Particulars: NCI-H1299. Summed up:
as §1

Another assay concerns MDA-MB-231. Kind of assay: Antiproliferative activity against human MDA-MB-231 cells by XTT assay. It is filed as functional, cell-based. Summed up: as §1
In the next assay the test system is MRC5. As to the kind of experiment: Antiproliferative activity against human MRC5 cells by XTT assay. Format: cell-based. Summed up:
as §1

For assay [2], the target named is Matrix metalloproteinase-9 (Homo sapiens) (UniProt P14780). Kind of assay: Inhibition of MMP9 activity in human H1299 cells at 1 uM after 24 hrs by gelatin zymography; values are per cent of control.
Assay [3] has the same target. Kind of assay: Inhibition of MMP9 activity in human H1299 cells at 2 uM after 24 hrs by gelatin zymography; values are per cent of control.
Assay [4] addresses 72 kDa type IV collagenase (Homo sapiens) (UniProt P08253). As to the kind of experiment: Residual MMP2 activity in human H1299 cells at 1 uM after 24 hrs by gelatin zymography.
In assay [5] the target is MAP kinase p38 (Homo sapiens) (UniProt O15264+Q15759+Q16539+P53778). Kind of assay: Increase in p38 phosphorylation in human H1299 cells at 1 to 5 uM after 24 hrs by Western blotting method. Format: cell-based. Put shortly:
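H1299 cells given vehicle or 0.2, 0.5, 1, 2 and 5 µM compound. Lysate proteins probed with primary and secondary antibodies after 5% milk blocking, ECL chemiluminescence detection. β-actin as internal control; each blot representative of three independent experiments.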
(Immunoblotting shows a protein as a band on a membrane.)

Assay [6] deals with 72 kDa type IV collagenase (Homo sapiens) (UniProt P08253). Kind of assay: Residual MMP2 activity in human H1299 cells at 2 uM after 24 hrs by gelatin zymography.
The target is the same in assay [7]. As to the kind of experiment: Residual MMP2 activity in human H1299 cells at 5 uM after 24 hrs by gelatin zymography.
Assay [8] deals with Matrix metalloproteinase-9 (Homo sapiens) (UniProt P14780). Kind of assay: Inhibition of MMP9 activity in human H1299 cells after 24 hrs by gelatin zymography. It is filed as cell-based. Summed up:
(§2)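 3 × 10⁵ H1299 cells cultured 24 h with compound. Conditioned medium run on 10% SDS-PAGE with 1% gelatin, gel incubated overnight at 37 °C in 40 mM Tris-HCl pH 8.0, 10 mM CaCl₂, 0.02% NaN₃, then Coomassie-stained and destained. Bands quantified versus vehicle; n = 3.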

The target in assay [9] is 72 kDa type IV collagenase (Homo sapiens) (UniProt P08253). As to the kind of experiment: Inhibition of MMP2 activity in human H1299 cells after 24 hrs by gelatin zymography. Format: cell-based. Summed up: as §2

Sequence of 72 kDa type IV collagenase (Homo sapiens) (P08253 110-660 limits assumed): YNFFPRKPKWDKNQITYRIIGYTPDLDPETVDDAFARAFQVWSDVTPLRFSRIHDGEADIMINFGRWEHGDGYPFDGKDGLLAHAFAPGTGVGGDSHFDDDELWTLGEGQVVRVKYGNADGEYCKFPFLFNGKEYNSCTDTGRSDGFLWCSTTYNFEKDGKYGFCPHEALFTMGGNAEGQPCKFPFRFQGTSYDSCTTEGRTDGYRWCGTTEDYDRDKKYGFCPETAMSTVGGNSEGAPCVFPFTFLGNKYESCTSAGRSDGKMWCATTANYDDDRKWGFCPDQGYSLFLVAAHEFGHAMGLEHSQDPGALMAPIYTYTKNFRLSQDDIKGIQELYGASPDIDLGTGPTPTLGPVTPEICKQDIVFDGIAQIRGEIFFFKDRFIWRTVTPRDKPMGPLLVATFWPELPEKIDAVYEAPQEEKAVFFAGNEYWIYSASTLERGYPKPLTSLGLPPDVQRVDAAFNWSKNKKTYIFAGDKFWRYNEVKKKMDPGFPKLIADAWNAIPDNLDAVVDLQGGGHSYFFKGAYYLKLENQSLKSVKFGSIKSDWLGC
Sequence of Matrix metalloproteinase-9 (Homo sapiens) (P14780 whole entry): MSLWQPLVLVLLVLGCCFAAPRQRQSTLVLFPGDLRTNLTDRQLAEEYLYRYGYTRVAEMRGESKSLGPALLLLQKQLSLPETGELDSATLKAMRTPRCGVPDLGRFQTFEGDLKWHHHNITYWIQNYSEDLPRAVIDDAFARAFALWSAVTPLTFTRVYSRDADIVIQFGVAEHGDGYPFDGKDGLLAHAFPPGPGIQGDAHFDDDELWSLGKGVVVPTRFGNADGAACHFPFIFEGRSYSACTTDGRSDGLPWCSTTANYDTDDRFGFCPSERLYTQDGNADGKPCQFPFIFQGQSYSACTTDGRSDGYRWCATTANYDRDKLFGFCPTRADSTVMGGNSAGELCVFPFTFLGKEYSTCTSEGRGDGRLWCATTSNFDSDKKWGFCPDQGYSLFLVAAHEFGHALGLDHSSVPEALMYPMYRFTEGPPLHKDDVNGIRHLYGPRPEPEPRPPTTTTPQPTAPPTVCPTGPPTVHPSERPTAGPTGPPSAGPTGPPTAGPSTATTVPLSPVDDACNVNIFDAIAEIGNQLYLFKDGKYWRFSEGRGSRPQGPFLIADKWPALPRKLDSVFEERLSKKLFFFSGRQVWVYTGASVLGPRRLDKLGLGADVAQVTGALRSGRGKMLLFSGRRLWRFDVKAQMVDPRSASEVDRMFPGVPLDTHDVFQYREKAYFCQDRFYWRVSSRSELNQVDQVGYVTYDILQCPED

Take `COc1ccc2c(c1)C(=O)c1c-2c(C)nc2ccc(OC)cc12`: the IC50 in the assay with A549 turned out to be 75900 nM; in the assay with MCF7, 42000 nM; in assay [1], 33700 nM; with MDA-MB-231, 62300 nM; with MRC5, 78400 nM.
Regarding `COc1ccc2c(c1)C(=O)c1c-2c(/C=C/c2ccc([N+](=O)[O-])o2)nc2ccccc12`, the IC50 with A549 is 70 nM; in the assay with MCF7, 620 nM; in assay [1], 80 nM; in the assay on MDA-MB-231, 95 nM; with MRC5, 93 nM.
Turning to `COc1ccc(-c2cc3cc(OC)ccc3nc2/C=C/c2ccc([N+](=O)[O-])o2)cc1`, the residual activity was 63.9% in assay [2]; 31.5% in [3]; 75.5% in assay [4]; 63.7% in assay [6]; 56.3% in assay [7]. Moreover, the result in assay [5] was Active. Also, the inhibition entry in assay [8] and in assay [9] was “Dose-dependent effect” each time.
As for `COc1cccc2c1C(=O)c1c(O)c3c(c(O)c1C2=O)C[C@@](O)(C(C)=O)C[C@@H]3O[C@H]1C[C@H](N)[C@H](O)[C@H](C)O1` [DAUNORUBICIN], the IC50 in the assay on A549 is 80 nM; in the assay on MCF7, 650 nM; in assay [1], 96 nM; in the assay with MDA-MB-231, 91 nM; with MRC5 it was 78 nM.
On to `COc1ccc2c(c1)C(=O)c1c-2c(C)nc2ccc(F)cc12`, for which the 50% inhibitory concentration (IC50) amounted to 71100 nM with A549; 39600 nM with MCF7; 31600 nM in [1]; 52100 nM in the assay with MDA-MB-231; 43200 nM with MRC5.
The like results for `COc1ccc2c(c1)C(=O)c1c-2c(/C=C/c2ccc([N+](=O)[O-])o2)nc2ccc(OC)cc12` were, in that order, 1320 nM, 870 nM, 890 nM, 930 nM and 6070 nM.
The like results for `COc1ccc2c(c1)C(=O)c1c-2c(C)nc2ccccc12` were, in that order, 61600 nM, 32600 nM, 21400 nM, 42000 nM and 65400 nM.
For the molecule `COc1ccc2c(c1)C(=O)c1c-2c(/C=C/c2ccc([N+](=O)[O-])o2)nc2ccc(F)cc12`, the IC50 in the assay with A549 was determined as 740 nM; with MCF7, 580 nM; in assay [1], 460 nM; in the assay on MDA-MB-231 it was 93 nM; in the assay with MRC5 it was 800 nM.
